In brackets after ≈: the same amount, converted by molar mass.
Assays:
[1] = test system: Mycobacterium tuberculosis; assay: Antitubercular activity against Mycobacterium tuberculosis H37Rv after 4 weeks by agar dilution method; format: functional; conditions: 672 h
How it was run: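 Proportion method on agar: serial twofold dilutions mixed into warm Middlebrook 7H10 agar and set as slants. Each slant surface inoculated with 10⁵ CFU of M. tuberculosis H37Rv in 10 µL, then incubated at 37 °C for 4 weeks. MIC (µg/mL) taken as the lowest concentration giving complete inhibition of colony growth. Rifampicin and isoniazid served as reference drugs.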

[2] = Cytotoxicity against african green monkey Vero C1008 cells; format: cell-based; conditions: chlorocebus sabaeus
How it was run: (§1)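 MTS (Mosmann-type) viability assay. 10⁴ cells/well in DME with 10% foetal bovine serum plus antibiotics were pre-incubated 24 h at 37 °C, 5% CO2. Medium was then replaced with serial dilutions of compound, a standard toxic compound or DMSO, and incubated a further 24 h. MTS was added and absorbance read at 490 nm after 2 h. DMSO wells were set as 100% viability.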

[3] = Cytotoxicity against mouse bone marrow derived macrophages; format: cell-based; conditions: macrophage; how it was run: as §1

Row | SMILES | MIC [1] [µg/mL] | Activity [2] | Activity [3]
1 | CCCCCCCCCCCCNC(=O)CS[C@@H]1O[C@H](COC(C)=O)[C@@H](O[C@@H]2O[C@H](COC(C)=O)[C@H](OC(C)=O)[C@H](OC(C)=O)[C@H]2OC(C)=O)[C@H](OC(C)=O)[C@H]1OC(C)=O | > 12.5 | – | –
2 | CC(=O)O[C@@H]1[C@H](OC(C)=O)[C@H](OC(C)=O)CO[C@H]1S(=O)(=O)CC(N)=O | 6.25 (≈ 16.4 µM) | Non-toxic | Non-toxic
3 | CCCCCCCCNC(=O)CS(=O)(=O)[C@@H]1OC[C@@H](OC(C)=O)[C@@H](OC(C)=O)[C@@H]1OC(C)=O | > 12.5 | – | –
4 | CCCCCCCCNC(=O)CS(=O)(=O)[C@@H]1O[C@H](COC(C)=O)[C@@H](OC(C)=O)[C@H](OC(C)=O)[C@H]1OC(C)=O | > 12.5 | – | –
5 | CCCCCCCCNC(=O)CS[C@@H]1O[C@H](COC(C)=O)[C@@H](O[C@@H]2O[C@H](COC(C)=O)[C@H](OC(C)=O)[C@H](OC(C)=O)[C@H]2OC(C)=O)[C@H](OC(C)=O)[C@H]1OC(C)=O | > 12.5 | – | –
6 | CC(=O)O[C@H]1[C@H](OC(C)=O)[C@H](SCC(N)=O)OC[C@H]1OC(C)=O | > 12.5 | – | –
7 | CC(=O)OC[C@H]1O[C@@H](S(=O)(=O)CC(N)=O)[C@@H](OC(C)=O)[C@@H](OC(C)=O)[C@@H]1OC(C)=O | > 12.5 | – | –
8 | CCCCCCCCCCCCNC(=O)CS(=O)(=O)[C@@H]1OC[C@@H](OC(C)=O)[C@@H](OC(C)=O)[C@@H]1OC(C)=O | > 12.5 | – | –
9 | CC(=O)OC[C@H]1O[C@@H](SCC(N)=O)[C@H](OC(C)=O)[C@@H](OC(C)=O)[C@H]1OC(C)=O | 1.56 (≈ 3.7 µM) | Non-toxic | Non-toxic
10 | CC(=O)OC[C@H]1O[C@@H](SCC(=O)NCc2ccccc2)[C@H](OC(C)=O)[C@@H](OC(C)=O)[C@@H]1OC(C)=O | 6.25 (≈ 12.2 µM) | – | –
11 | CC(=O)O[C@@H]1[C@@H](OC(C)=O)[C@H](OC(C)=O)CO[C@H]1S(=O)(=O)CC(N)=O | 12.5 (≈ 32.8 µM) | – | –
12 | CC(=O)OC[C@H]1O[C@@H](O[C@H]2[C@H](OC(C)=O)[C@@H](OC(C)=O)[C@H](SCC(N)=O)O[C@@H]2COC(C)=O)[C@H](OC(C)=O)[C@@H](OC(C)=O)[C@H]1OC(C)=O | > 12.5 | – | –
13 | CC(=O)O[C@@H]1[C@@H](OC(C)=O)[C@H](SCC(N)=O)OC[C@H]1OC(C)=O | 12.5 (≈ 35.8 µM) | – | –
14 | CC(=O)O[C@H]1[C@H](OC(C)=O)[C@H](OC(C)=O)CO[C@H]1S(=O)(=O)CC(N)=O | 12.5 (≈ 32.8 µM) | – | –
15 | CC(=O)OC[C@H]1O[C@@H](SCC(N)=O)[C@H](OC(C)=O)[C@@H](OC(C)=O)[C@@H]1OC(C)=O | 3.12 (≈ 7.42 µM) | Non-toxic | Non-toxic
16 | CCCCCCCCCCCCNC(=O)CS(=O)(=O)[C@@H]1O[C@H](COC(C)=O)[C@@H](OC(C)=O)[C@H](OC(C)=O)[C@H]1OC(C)=O | > 12.5 | – | –

Row | SMILES | MIC [1] [µg/mL] | Activity [2] | Activity [3]
17 | CC(=O)OC[C@H]1O[C@@H](SCC(N)=O)[C@H](OC(C)=O)[C@@H](OC(C)=O)[C@@H]1O[C@@H]1O[C@H](COC(C)=O)[C@@H](OC(C)=O)[C@H](OC(C)=O)[C@H]1OC(C)=O | > 12.5 | – | –
18 | CC(=O)OC[C@H]1O[C@@H](S(=O)(=O)CC(=O)NCc2ccccc2)[C@H](OC(C)=O)[C@@H](OC(C)=O)[C@@H]1OC(C)=O | 6.25 (≈ 11.5 µM) | Non-toxic | Non-toxic
19 | CC(=O)OC[C@H]1O[C@@H](S(=O)(=O)CC(N)=O)[C@H](OC(C)=O)[C@@H](OC(C)=O)[C@H]1OC(C)=O | 3.12 (≈ 6.89 µM) | Non-toxic | Non-toxic
20 | CC(=O)OC[C@H]1O[C@@H](SCC(N)=O)[C@@H](OC(C)=O)[C@@H](OC(C)=O)[C@@H]1OC(C)=O | 3.12 (≈ 7.42 µM) | Non-toxic | Non-toxic
21 | CC(=O)OC[C@H]1O[C@@H](S(=O)(=O)CC(N)=O)[C@H](OC(C)=O)[C@@H](OC(C)=O)[C@@H]1O[C@@H]1O[C@H](COC(C)=O)[C@@H](OC(C)=O)[C@H](OC(C)=O)[C@H]1OC(C)=O | 25 (≈ 33.7 µM) | – | –
22 | CCCCCCCCNC(=O)CS[C@@H]1OC[C@@H](OC(C)=O)[C@@H](OC(C)=O)[C@@H]1OC(C)=O | > 12.5 | – | –
23 | CCCCCCCCCCCCNC(=O)CS(=O)(=O)[C@@H]1O[C@H](COC(C)=O)[C@@H](O[C@@H]2O[C@H](COC(C)=O)[C@H](OC(C)=O)[C@H](OC(C)=O)[C@H]2OC(C)=O)[C@H](OC(C)=O)[C@H]1OC(C)=O | > 12.5 | – | –
24 | CCCCCCCCCCCCNC(=O)CS[C@@H]1O[C@H](COC(C)=O)[C@@H](OC(C)=O)[C@H](OC(C)=O)[C@H]1OC(C)=O | > 12.5 | – | –
25 | CC(=O)OC[C@H]1O[C@@H](O[C@H]2[C@H](OC(C)=O)[C@@H](OC(C)=O)[C@H](S(=O)(=O)CC(N)=O)O[C@@H]2COC(C)=O)[C@H](OC(C)=O)[C@@H](OC(C)=O)[C@H]1OC(C)=O | 3.12 (≈ 4.21 µM) | Non-toxic | Non-toxic
26 | CCCCCCCCCCCCNC(=O)CS[C@@H]1OC[C@@H](OC(C)=O)[C@@H](OC(C)=O)[C@@H]1OC(C)=O | 3.12 (≈ 6.04 µM) | Non-toxic | Non-toxic
27 | CCCCCCCCNC(=O)CS[C@@H]1O[C@H](COC(C)=O)[C@@H](OC(C)=O)[C@H](OC(C)=O)[C@H]1OC(C)=O | > 12.5 | – | –
28 | CC(=O)OC[C@H]1O[C@@H](S(=O)(=O)CC(N)=O)[C@H](OC(C)=O)[C@@H](OC(C)=O)[C@@H]1OC(C)=O | 3.12 (≈ 6.89 µM) | Non-toxic | Non-toxic
29 | CC(=O)O[C@@H]1[C@H](OC(C)=O)[C@H](OC(C)=O)CO[C@H]1SCC(N)=O | 12.5 (≈ 35.8 µM) | – | –
30 | CC(=O)OC[C@H]1O[C@@H](SCC(N)=O)[C@H](OC(C)=O)[C@@H](OC(C)=O)[C@@H]1O[C@H]1O[C@H](COC(C)=O)[C@@H](OC(C)=O)[C@H](OC(C)=O)[C@H]1OC(C)=O | > 12.5 | – | –
31 | CC(=O)OC[C@H]1O[C@@H](S(=O)(=O)CC(N)=O)[C@H](OC(C)=O)[C@@H](OC(C)=O)[C@@H]1O[C@H]1O[C@H](COC(C)=O)[C@@H](OC(C)=O)[C@H](OC(C)=O)[C@H]1OC(C)=O | 25 (≈ 33.7 µM) | – | –
32 | CCCCCCCCNC(=O)CS(=O)(=O)[C@@H]1O[C@H](COC(C)=O)[C@@H](O[C@@H]2O[C@H](COC(C)=O)[C@H](OC(C)=O)[C@H](OC(C)=O)[C@H]2OC(C)=O)[C@H](OC(C)=O)[C@H]1OC(C)=O | > 12.5 | – | –
